Bioassay records from PubChem.
Compounds with a hit are over-represented: about 0.77% of the library has one in this group of screens.
Pf gametocyte: kills late stage P. falciparum gametocytes; P. falciparum stage V gametocytes, ATP luminescence, 24 h; inhibition, % at 10.9 µM; hit rate 0.065% among 150,000;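 active means inhibition above the mean plus 3 SD of compounds within the control limits, set per campaign, cut at about 38% in these data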;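 further: 0% = DMSO wells and 100% = medium only without gametocytes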
Biofilm kill mix: mixture kills Candida albicans biofilm cells. C. albicans biofilm persisters + clotrimazole, fluorescence viability; primary screen in compound mixtures of four per well. inhibition, % at 7.6 µM. hit rate 0.02% among 120,000. AID 1242;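 active means inhibition above 30.3% in the primary screen of four-compound pools, then above 30% when the compound was retested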;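 further: compounds exposed to preformed 24 h biofilms for 48 h; 0% = untreated biofilm control and 100% = clotrimazole plus chlorhexidine kill blank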
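Incubation: 24 h biofilm formation, then 48 h compound exposure, 37 °C | Material: C. albicans biofilms | Buffer or medium: RPMI/MOPS medium, pH 7.0 | Measured by: 2-h Alamar Blue fluorescence, 535/590 nm excitation/emission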
S1P4 agonist: agonists of human S1P4 receptor | activation, % at 4.98 µM | S1P4-expressing cell line, agonist reporter assay | hit rate 0.35% among 220,000 | O95977; in the data active means activation above about 11%;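 further: 0% = DMSO vehicle and 100% = reference agonist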
S1P3 antag: blocks the human S1P3 receptor; Q99500; AID 485; hit rate 0.27% among 170,000; inhibition, % at 4.98 µM; CHO S1P3 NFAT-BLA reporter, FRET fluorescence, antagonist mode;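 active means inhibition above the plate cutoff, the mean inhibition of test wells on that plate plus 3 SD, cut at about 28% in these data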;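 further: cells challenged with S1P at its EC80 of 0.8 µM; blue over green emission ratio from cleaved BLA substrate after 4 h stimulation; 0% = S1P-stimulated wells and 100% = unstimulated DMSO-only wells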
S1P4 antagonist: blocks the human S1P4 receptor. S1P4-expressing cells, antagonist mode, reporter read-out. inhibition, % at 4.98 µM. hit rate 0.26% among 220,000. AID 1510; in the data active means inhibition above about 29%;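 further: 0% = wells stimulated with agonist and 100% = vehicle wells without agonist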
S1P4 agonist cf: confirmation of human S1P4 receptor agonists; hit rate 7% among 740; shares compounds with S1P4 agonist; S1P4 agonist cell-based reporter assay; activation, % at 4.98 µM; in the data active means activation above about 12%;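 further: 0% = vehicle and 100% = full reference agonist response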
S1P1 ag: human S1P1 agonism as S1P4 agonist counter-screen; shares compounds with S1P4 agonist; S1P1 agonist cell-based assay, activation; activation, % at 4.98 µM; hit rate 4% among 740; in the data active means activation above about 21%;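 further: 0% = vehicle wells and 100% = reference agonist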
Target sequence (P21453 whole entry, looked up): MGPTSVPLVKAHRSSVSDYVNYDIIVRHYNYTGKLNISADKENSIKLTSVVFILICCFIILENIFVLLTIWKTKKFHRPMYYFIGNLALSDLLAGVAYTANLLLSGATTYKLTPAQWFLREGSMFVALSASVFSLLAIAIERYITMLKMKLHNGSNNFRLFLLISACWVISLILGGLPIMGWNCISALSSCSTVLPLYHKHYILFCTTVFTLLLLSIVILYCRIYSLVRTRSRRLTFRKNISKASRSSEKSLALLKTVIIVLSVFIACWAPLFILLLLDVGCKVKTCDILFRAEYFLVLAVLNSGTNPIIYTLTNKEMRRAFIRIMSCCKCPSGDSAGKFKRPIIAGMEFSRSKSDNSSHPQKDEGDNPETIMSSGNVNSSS
Active calls of the source: *; · = no result given.

SMILES	Pf gametocyte	Biofilm kill mix	S1P4 agonist	S1P3 antag	S1P4 antagonist	S1P4 agonist cf	S1P1 ag
O=C(NCC1CCCO1)/C(=C/c1ccccc1)NC(=O)c1ccccc1 (stereo not given)	-6.8	17.1	27.8*	13.8	-25.1	-3.1	-6.2
Cc1ccccc1NC(=O)C(c1ccccc1)C1CCCC1 (stereo not given)	-7.1	-7.5	0.4	3.7	14.4	·	·
COCCSc1ccccc1C(=O)N1CCCC1	·	·	0.9	-8.1	-11.6	·	·
CSc1nc(-c2ccc(Cl)cc2)nc(N)c1C#N	20.3	24.1	0.5	-3.1	-6.0	·	·
Cc1ccccc1-n1c(=O)c(C#N)cc2c(=O)n3ccccc3nc21	19.1	·	44.2*	·	-39.1	27.1*	45.8*
Cc1nc(-c2ccncc2)sc1C(=O)Nc1ccc(Br)cc1	16.8	6.3	19.9*	-13.8	3.6	-0.6	-8.4
Cc1cccc(OC(C)C(=O)NCc2ccc(S(N)(=O)=O)cc2)c1 (stereo not given)	21.8	7.7	-0.6	2.2	-19.9	·	·
CCN1C(=O)/C(=C\C(=O)c2cccs2)c2cc(Br)ccc21	9.1	17.3	0.0	8.0	6.1	·	·
COc1ccc(S(=O)(=O)n2nc(C)cc2C)c(C)c1C	-21.7	·	48.1*	·	0.3	-2.2	-3.9
COc1ccc(-c2noc(CSc3nc4sc(C)c(C)c4c(=O)n3-c3ccccc3)n2)cc1	-6.4	12.4	21.1*	-2.4	-10.8	-0.2	-0.7
O=C(N/N=C1\CCCc2ccccc21)c1ccc([N+](=O)[O-])cc1	0.3	8.1	11.7*	·	-13.2	-3.1	-0.2
CC(C)c1cc(C(=O)O)c2cnn(C(C)C)c2n1	37.2	21.6	2.8	-18.9	-11.1	·	·
Cc1cccc(C)c1NC(=O)COC(=O)c1cccnc1	19.2	-0.7	2.9	-1.2	0.3	·	·
COC(=O)c1sccc1NC(=O)CC1C(=O)NCCN1C(=O)c1ccc(C)c(C)c1 (stereo not given)	-5.8	19.1	-0.7	-6.5	15.1	·	·
C/C(CC(=O)Nc1ccc(Cl)cc1Cl)=N\NC(=O)c1cnccn1	-19.5	7.8	1.6	-3.3	-0.7	·	·
COc1ccc(CC(=O)Nc2cccc(SC)c2)cc1	-4.1	7.3	2.7	0.9	-8.2	·	·
CCC(CCC(=O)NNC(=O)Cc1ccc([N+](=O)[O-])cc1)C(=O)O (stereo not given)	-5.5	29.2	2.7	-18.5	-3.1	·	·
CCCCC(=O)N/N=C/c1ccc(-c2ccc([N+](=O)[O-])cc2)o1	19.4	1.9	2.0	17.7	-0.4	·	·
O=C(NC(=S)NCC1CCCO1)c1ccco1 (stereo not given)	-17.5	17.4	14.0*	-1.4	-4.6	-0.5	-0.2
CC(=O)Oc1ccc(N2C(=O)C3C4C=CC(CO)(O4)C3C2=O)cc1 (stereo not given)	-2.6	·	1.6	·	-7.1	·	·
CSc1nc(N)c(C#N)c(-c2ccc(Cl)cc2)c1C#N	-1.8	·	11.2*	-6.0	19.9	9.2	-7.8
Cc1nc(-c2cccnc2)sc1C(=O)Nc1ccc(C(F)(F)F)cc1	9.3	·	0.8	·	-19.0	·	·
CC(C)(C)c1ccc(N2C(=O)CSC2c2cccnc2)cc1 (stereo not given)	-49.7	16.8	98.7*	-3.3	12.1	-1.2	-6.3
CCN(C(=S)Nc1ccc(C(C)=O)cc1)C1CCCCC1	-3.8	3.0	41.7*	-4.3	-21.4	-2.4	-4.9
Cc1ccc(C(=O)NCCc2nnc3ccc(SCC(=O)Nc4ccccc4C)nn23)cc1	6.7	4.5	-0.9	-12.4	-1.5	·	·
SMILES	Pf gametocyte	Biofilm kill mix	S1P4 agonist	S1P3 antag	S1P4 antagonist	S1P4 agonist cf	S1P1 ag
COc1ccc(N(Cc2ccccc2)N=O)cc1	17.4	·	·	·	·	·	·
C=CCn1c(=O)c(C#N)cc2c(=O)n3ccccc3nc21	·	·	11.3*	-12.6	-14.7	11.7*	30.5*
FC(F)(F)c1cccc(NC(=S)NNC(=S)Nc2cccc(C(F)(F)F)c2)c1	·	15.5	0.8	2.0	-10.9	·	·
O=c1c2c3c(sc2nc2sc(CN4CCOCC4)cn12)CCCC3	8.2	·	40.5*	2.2	-13.0	-2.0	-4.2
CC1CN(C(=O)COC(=O)c2ccc(NC(=O)CC#N)cc2)CC(C)O1 (stereo not given)	1.5	17.0	11.1*	-6.0	-5.4	-2.0	-3.2
Cc1ccc2nc(NC(=O)c3ccc(Cl)s3)sc2c1	·	·	-0.7	-14.0	-38.7	·	·
COc1ccc(NC(=O)CSc2nc3ccccc3n2-c2ccccc2)c([N+](=O)[O-])c1	19.2	22.3	44.5*	-3.4	-5.5	-0.6	-2.8
COCCn1c(C)cc(/C=C2/NC(=O)N(c3cccc(Cl)c3)C2=O)c1C	6.8	8.1	105.0*	11.8	-12.9	-1.3	-2.5
O=C(NCc1ccco1)C(=S)N1CCCC1	-21.9	12.5	-0.1	-15.9	5.1	·	·
CCOC(=O)c1ccc(NC(=O)CCc2nc(-c3ccccc3Cl)no2)cc1	·	·	11.9*	-6.2	1.9	-1.7	-0.1
CC(OC(=O)c1ccc2c(=O)n3c(nc2c1)CCCCC3)C(=O)Nc1ncc(Cl)cc1Cl (stereo not given)	11.2	14.4	11.4*	3.0	-30.7	-3.0	2.8
Oc1ccc(Cl)cc1C1=Nc2ccccc2N=C(c2ccco2)C1	-18.0	6.2	2.3	·	4.6	·	·
NC(=O)C(c1ccccc1)C1CCCC1 (stereo not given)	16.1	·	0.6	·	0.4	·	·
O=C(N/C(=C/c1ccc(Br)cc1)C(=O)N1CCCC1)c1cccs1	6.4	16.9	12.8*	-8.6	-2.5	-2.0	-1.4
O=[N+]([O-])c1ccc2[nH]c3c(c2c1)CCCC3	9.6	18.0	15.1*	7.8	5.9	-3.1	-8.9
CCN(CC)S(=O)(=O)c1ccc(C(=O)NNc2nc(-c3ccccc3)c3cc(Br)ccc3n2)cc1	1.3	21.2	13.5*	-0.9	-11.5	-1.9	3.3
CCC(=O)OCc1c(C(F)(F)F)nn(C)c1Sc1ccc(Cl)cc1	5.5	·	4.0	·	-5.1	·	·
COCCCNC(=O)C1CCN(C(=O)Nc2ccc(Cl)cc2)CC1	3.4	·	60.7*	-22.3	-10.3	-2.2	-5.4
Cc1cc(-n2c(=O)c(C#N)cc3c(=O)n4ccccc4nc32)no1	·	·	28.3*	-99.0	-73.8	19.6*	34.5*
CCOC(=O)C(C)(C)N(Cc1ccc(Cl)cc1)S(=O)(=O)c1ccc(Cl)c([N+](=O)[O-])c1	·	9.1	-0.7	1.1	1.9	·	·
COCCn1c(=NC(=O)c2ccc3c(c2)OCCO3)sc2cc(S(N)(=O)=O)ccc21	-2.4	6.8	15.9*	4.2	-3.9	-1.4	-5.7
COCCn1c(=O)sc2ccccc2c1=O	32.0	13.4	26.9*	-12.1	-18.4	-0.7	-1.5
C[n+]1ccc(C(=O)Nc2ccccc2Cl)cc1	-11.6	·	·	·	·	·	·
CC(C)Sc1nc2ccc(Br)cc2[nH]1	15.5	12.1	13.8*	-8.1	-15.2	-2.2	1.6
Cc1cc(NCc2ccccn2)nc2ccccc12	-0.1	·	2.6	·	2.8	·	·
Fc1c(CSC(=S)N2CCOCC2)cccc1CSC(=S)N1CCOCC1	21.4	18.9	0.6	4.6	-18.3	·	·
O=C(COC(=O)C1(c2ccc(Cl)cc2)CCCC1)Nc1ncc(C(F)(F)F)cc1Cl	9.2	21.1	29.2*	4.5	-1.1	-1.4	0.0
